The values below come from ChEMBL document CHEMBL1151456, “Anaerobic NADH-fumarate reductase system is predominant in the respiratory chain of Echinococcus multilocularis, providing a novel target for the chemotherapy of alveolar echinococcosis” (Antimicrob Agents Chemother, 2008).

Activity calls are given as the source filed them. No cut-off for these calls is given here.

Experiment [1] has as its system Echinococcus multilocularis. In words: Antiparasitic activity against Echinococcus multilocularis protoscolex at 5 uM after 5 days by trypan blue staining. Type of experiment: functional, organism-based. A digest of the protocol: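 Protoscoleces of the Nemuro strain, freed of host material, kept in long-term maintenance medium in six-well plates at about 500 protoscoleces/ml, with half the medium replaced twice weekly. Compound added to the medium at 5 or 50 μM; the vehicle control was 0.5% (vol/vol) DMSO. Run in triplicate. Viability was scored microscopically on >170 protoscoleces per well by motility and trypan blue exclusion.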

The nature of experiment [2]: Inhibition of NADH fumarate reductase in Echinococcus multilocularis protoscolece. The essentials: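 Enriched mitochondrial fraction from Nemuro-strain protoscoleces, 80 μg protein/ml, in 30 mM potassium phosphate pH 7.4 with 1 mM MgCl2 at 25°C. Made anaerobic over 3 min with glucose oxidase, catalase and 10 mM β-D-glucose. NADH (100 μM) oxidation followed at 340 nm after starting with 5 mM fumarate. IC50 determined.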

A short description of experiment [3]: Inhibition of bovine heart mitochondrial NADH oxidase.
Experiment [4] deals with Echinococcus multilocularis. Briefly: Antiparasitic activity against Echinococcus multilocularis protoscolex assessed dead parasite at 50 uM after 5 days by trypan blue staining. Type of experiment: functional, organism-based.
Experiment [5] relates to Echinococcus multilocularis. In words: Antiparasitic activity against Echinococcus multilocularis protoscolex assessed as reduction of parasite viability at 50 uM by trypan blue staining. Type of experiment: functional, organism-based.

Regarding `C=C(C)[C@H]1Cc2c(ccc3c2O[C@@H]2COc4cc(OC)c(OC)cc4[C@@H]2C3=O)O1`, the result in experiment [1] was Active.
As usually defined, the IC50 is the midpoint of a concentration-inhibition curve. A high value points to a need for much substance. Compound `C=CC(=O)Nc1ccc2ncnc(NCCc3ccc(C(C)(C)C)cc3)c2c1` showed an IC50 in experiment [2] of 16 nM.
The same measure, in the same setting: the value for `COc1cccc2c(NCCc3ccc(C(C)(C)C)cc3)ncnc12` was 48 nM.
With `CC(=O)Oc1ccccc1C(=O)Nc1ncc([N+](=O)[O-])s1`, the result in experiment [1] was inactive.
Compound `CC(C)Oc1cccc2c(NCCc3ccc(C(C)(C)C)cc3)ncnc12` displayed an IC50 in experiment [2] of 910 nM.
Take `CC(C)(C)c1ccc(CCNc2ncnc3cc(N)ccc23)cc1`: it took 62 nM to reach half-maximal inhibition in experiment [2] (IC50). This IC50 lies about 15-fold lower than the previous one.
In turn, `CC(C)(C)c1ccc(CCNc2ncnc3ccc(N)cc23)cc1` showed an IC50 in experiment [2] of 2.1 nM.
Consider `CC(C)(C)c1ccc(CCNc2ncnc3c(O)cccc23)cc1`, for which the IC50 is 71 nM in experiment [2] and 230 nM in experiment [3]. Also, the result in experiment [1] was inactive. Further, the result in experiment [4] and in experiment [5] was Active.
`c1ccc2ncncc2c1` [QUINAZOLINE]: the IC50 in experiment [2] worked out at 2.3 nM. In other words, the single-digit nanomolar range.
In turn, `CCOc1cccc2c(NCCc3ccc(C(C)(C)C)cc3)ncnc12` registered an IC50 in experiment [2] of 4100 nM.
